In ChEMBL document CHEMBL4732106, “Paracetamol analogues conjugated by FAAH induce TRPV1-mediated antinociception without causing acute liver toxicity” (Eur J Med Chem, 2021):
Calls of active or inactive are those of the source. The calls are words filed in the database; no cut-off is given here.

What was measured:
Mus musculus [1] = test: Antipyretic activity against LPS-induced C57BL/6 mouse model of hyperthermia assessed as reduction in body temperature at 100 mg/kg, ip measured after 75 mins; format: functional, organism-based
Procedure, shortened: (§1)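 Male C57BL/6 mice carried telemetry and recovered ≥1 week before use, housed at 29 °C ambient (near-thermoneutral). LPS 100 μg kg⁻¹ i.p. or saline was given, then drug or Ringer's acetate vehicle i.p. 3 h later. Core temperature was recorded continuously and analysed at the nadir time point. n = 4–9 per group.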

[2] = Inhibition of prostanoid synthesis in FAAH+/+ mouse assessed as 6-keto-PGF1alpha level in diencephalon at 150 mg/kg, ip measured after 40 mins by LC-MS/MS analysis relative to control; format: functional; design: scale not given: the % may be the effect or the level left
Procedure, shortened: (§2)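 In a separate set, FAAH+/+ (n = 10–11) and FAAH-/- (n = 5) mice received LPS 100 μg kg⁻¹ i.p., then paracetamol 150 mg kg⁻¹ i.p. 3 h later. Diencephalic PGE2, PGF2α, 6-keto-PGF1α and TXB2 were measured by negative-ion LC-MS/MS and expressed as % of febrile vehicle-treated animals. Values below the detection limit were set to 1/4 of that limit.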

[3] = Inhibition of prostanoid synthesis in FAAH-/- mouse assessed as TXB2 level in diencephalon at 150 mg/kg, ip measured after 40 mins by LC-MS/MS analysis relative to control; format: functional; design: scale not given: the % may be the effect or the level left; procedure, shortened: as §2
[4] = Hepatotoxicity in C57BL/6 mouse assessed as change in ALT level at 300 mg/kg, ip measured after 12 hrs; format: toxicity, organism-based; details: in vivo
Procedure, shortened: (§3)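 Male C57BL/6 mice (8 weeks) were fasted 12–16 h, then given 300 mg kg⁻¹ i.p. in saline. At 12 h, blood was taken for serum ALT/AST (automated analyser). The left medial liver lobe was fixed in 4% formaldehyde, cryosectioned at 10 μm and stained with H&E. The ALT/AST ratio was tested against 1. Mean ± SEM, n = 6–7.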

Mus musculus [5] = test: Antipyretic activity against LPS-induced C57BL/6 mouse model of hyperthermia assessed as PGF2alpha level in diencephalon at 100 mg/kg, ip measured after 40 mins by LC-MS/MS analysis relative to control; format: functional
Procedure, shortened: (§4)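 Male C57BL/6 mice got LPS (E. coli O111:B4, 100 μg kg⁻¹ i.p.) or saline, then 3 h later the drug i.p. in Ringer's acetate vehicle. Diencephalon was taken 40 min later and homogenized in Tris/EDTA/ascorbate with 10 μM MAFP and 100 μM ibuprofen. Prostanoids were quantified by negative-ion LC-MS/MS and expressed as % of LPS + vehicle. n = 6.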

Mus musculus [6] = test: Antipyretic activity against LPS-induced C57BL/6 mouse model of hyperthermia assessed as 6-keto-PGF1alpha level in diencephalon at 100 mg/kg, ip measured after 40 mins by LC-MS/MS analysis relative to control; format: functional; procedure, shortened: as §4
[7] = Inhibition of prostanoid synthesis in FAAH-/- mouse assessed as PGF2alpha level in diencephalon at 150 mg/kg, ip measured after 40 mins by LC-MS/MS analysis relative to control; format: functional; design: scale not given: the % may be the effect or the level left; procedure, shortened: as §2
[8] = Inhibition of prostanoid synthesis in FAAH+/+ mouse assessed as TXB2 level in diencephalon at 150 mg/kg, ip measured after 40 mins by LC-MS/MS analysis relative to control; format: functional; design: scale not given: the % may be the effect or the level left; procedure, shortened: as §2
[9] = Inhibition of prostanoid synthesis in FAAH-/- mouse assessed as PGE2 level in diencephalon at 150 mg/kg, ip measured after 40 mins by LC-MS/MS analysis relative to control; format: functional; design: scale not given: the % may be the effect or the level left; procedure, shortened: as §2
[10] = Inhibition of prostanoid synthesis in FAAH-/- mouse assessed as 6-keto-PGF1alpha level in diencephalon at 150 mg/kg, ip measured after 40 mins by LC-MS/MS analysis relative to control; format: functional; design: scale not given: the % may be the effect or the level left; procedure, shortened: as §2
[11] = Inhibition of prostanoid synthesis in FAAH+/+ mouse assessed as PGE2 level in diencephalon at 150 mg/kg, ip measured after 40 mins by LC-MS/MS analysis relative to control; format: functional; design: scale not given: the % may be the effect or the level left; procedure, shortened: as §2
[12] = Inhibition of prostanoid synthesis in FAAH+/+ mouse assessed as PGF2alpha level in diencephalon at 150 mg/kg, ip measured after 40 mins by LC-MS/MS analysis relative to control; format: functional; design: scale not given: the % may be the effect or the level left; procedure, shortened: as §2
Mus musculus [13] = test: Antipyretic activity against LPS-induced C57BL/6 mouse model of hyperthermia assessed as PGE2 level in diencephalon at 100 mg/kg, ip measured after 40 mins by LC-MS/MS analysis relative to control; format: functional; procedure, shortened: as §4
Mus musculus [14] = test: Antipyretic activity against LPS-induced C57BL/6 mouse model of hyperthermia assessed as TXB2 level in diencephalon at 100 mg/kg, ip measured after 40 mins by LC-MS/MS analysis relative to control; format: functional; procedure, shortened: as §4
[15] = Hepatotoxicity in C57BL/6 mouse assessed as centrilobular necrosis at 300 mg/kg, ip measured after 12 hrs by H and E staining based microscopic analysis; format: toxicity, organism-based; details: in vivo; procedure, shortened: as §3
Mus musculus [16] = test: Antipyretic activity against LPS-induced C57BL/6 mouse model of hyperthermia assessed as TXB2 level in diencephalon at 30 mg/kg, ip measured after 40 mins by LC-MS/MS analysis relative to control; format: functional; procedure, shortened: as §4
Mus musculus [17] = test: Antipyretic activity against LPS-induced C57BL/6 mouse model of hyperthermia assessed as 6-keto-PGF1alpha level in diencephalon at 30 mg/kg, ip measured after 40 mins by LC-MS/MS analysis relative to control; format: functional; procedure, shortened: as §4
[18] = target: T1, Fatty-acid amide hydrolase 1 (Mus musculus, UniProt O08914); test: Substrate activity at FAAH in FAAH+/+ mouse brain assessed as N-arachidonoyl conjugate level per g protein at 0.1 mM measured after 20 mins by LC-MS/MS analysis; format: ADME, tissue-based; details: 100 µM
T1 sequence (O08914 whole entry): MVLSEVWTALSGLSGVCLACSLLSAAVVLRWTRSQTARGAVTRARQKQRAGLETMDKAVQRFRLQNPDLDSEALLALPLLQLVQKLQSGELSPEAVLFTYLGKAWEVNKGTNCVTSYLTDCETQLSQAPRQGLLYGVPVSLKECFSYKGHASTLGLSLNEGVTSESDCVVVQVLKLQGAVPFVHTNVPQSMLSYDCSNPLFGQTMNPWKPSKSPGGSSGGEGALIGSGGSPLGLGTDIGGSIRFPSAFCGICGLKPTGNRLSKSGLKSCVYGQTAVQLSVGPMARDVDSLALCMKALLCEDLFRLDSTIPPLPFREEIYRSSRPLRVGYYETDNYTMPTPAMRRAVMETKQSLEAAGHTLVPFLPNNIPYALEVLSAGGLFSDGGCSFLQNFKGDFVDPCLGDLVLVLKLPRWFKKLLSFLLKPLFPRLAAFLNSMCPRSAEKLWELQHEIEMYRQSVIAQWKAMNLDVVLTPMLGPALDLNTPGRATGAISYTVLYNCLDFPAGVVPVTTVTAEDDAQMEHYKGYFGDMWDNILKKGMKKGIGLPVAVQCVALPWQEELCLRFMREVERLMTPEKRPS
Procedure, shortened: (§5)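 Brains from FAAH+/+ or FAAH-/- mice were homogenized in ice-cold 10 mM Tris with 1 mM EDTA and 0.3 mM ascorbic acid. Aliquots were incubated with 0.1 mM primary amine for 20 min at 37 °C with stirring. Reactions were stopped with cold acetone containing AM404-d4 internal standard, and conjugates were measured by LC-MS/MS. n = 5–7.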

Mus musculus [19] = test: Hepatotoxicity in C57BL/6 mouse assessed as change in ALT/AST ratio at 300 mg/kg, ip measured after 12 hrs; format: functional; procedure, shortened: as §3
Mus musculus [20] = test: Antipyretic activity against LPS-induced C57BL/6 mouse model of hyperthermia assessed as PGF2alpha level in diencephalon at 30 mg/kg, ip measured after 40 mins by LC-MS/MS analysis relative to control; format: functional; procedure, shortened: as §4
[21] = Prodrug conversion in FAAH-/- mouse brain assessed as N-arachidonoyl conjugate level per g protein at 100 mg/kg, ip measured after 20 mins by LC-MS/MS analysis; format: ADME, organism-based; design: unit: pmol/g protein; details: in vivo
Procedure, shortened: (§6)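 FAAH+/+ and FAAH-/- mice (both sexes) received the primary amine i.p. in saline (sometimes with 5% DMSO). Brains were collected 20 min later, frozen, and homogenized in Tris/EDTA/ascorbate with 10 μM MAFP. N-arachidonoyl conjugates were quantified by positive-ion LC-MS/MS and normalized to protein.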

Mus musculus [22] = test: Antipyretic activity against LPS-induced C57BL/6 mouse model of hyperthermia assessed as PGE2 level in diencephalon at 30 mg/kg, ip measured after 40 mins by LC-MS/MS analysis relative to control; format: functional; procedure, shortened: as §4
[23] = Prodrug conversion in FAAH+/+ mouse brain assessed as N-arachidonoyl conjugate level per g protein at 100 mg/kg, ip measured after 20 mins by LC-MS/MS analysis; format: ADME, organism-based; design: unit: pmol/g protein; details: in vivo; procedure, shortened: as §6
Mus musculus [24] = test: Antipyretic activity against LPS-induced C57BL/6 mouse model of hyperthermia assessed as reduction in body temperature at 30 mg/kg, ip measured after 75 mins; format: functional, organism-based; procedure, shortened: as §1
[25] = Prodrug conversion in FAAH-/- mouse brain assessed as N-arachidonoyl conjugate level per g protein at 0.1 mM measured after 20 mins by LC-MS/MS analysis; format: ADME, tissue-based; details: in vitro, 100 µM; procedure, shortened: as §5

SMILES: CC(=O)Nc1ccc(O)cc1 [ACETAMINOPHEN]
- Activity (Mus musculus [1]): Active
- Activity [2]: 15%
- Activity [3]: 18%
- Activity [4]: Toxic
- Activity (Mus musculus [5]): 18%
- Activity (Mus musculus [6]): 17%
- Activity [7]: 10%
- Activity [8]: 25%
- Activity [9]: 9%
- Activity [10]: 12%
- Activity [11]: 8%
- Activity [12]: 19%
- Activity (Mus musculus [13]): 13%
- Activity (Mus musculus [14]): 36%
- Activity [15]: Toxic

SMILES: Nc1ccc(O)cc1 [4-AMINOPHENOL]
- Activity (Mus musculus [16]): 60%
- Activity (Mus musculus [17]): 60%
- Activity [4]: Non-Toxic
- Drug metabolism [18]: 8.8 nmol/g
- Ratio (Mus musculus [19]): >1
- Activity (Mus musculus [20]): 81%
- Drug metabolism [21]: 24 pmol
- Activity (Mus musculus [22]): 44%
- Drug metabolism [23]: 1002 pmol
- Activity [15]: Non-Toxic
- Activity (Mus musculus [24]): inactive
- Drug metabolism [25]: 0.05 nmol/g
